Experimental data reported in ChEMBL document CHEMBL1122336, “Aromatic amidines: comparison of their ability to block respiratory syncytial virus induced cell fusion and to inhibit plasmin, urokinase, thrombin, and trypsin” (J Med Chem, 1983).

Key:
[1] = target: T1, Urokinase-type plasminogen activator (Homo sapiens, UniProt P00749); experiment: Inhibition constant against Urokinase
Prothrombin = Prothrombin (Bos taurus, UniProt P00735); experiment: Inhibition constant against bovine thrombin
Serine protease 1 = target: T2, Serine protease 1 (Bos taurus, UniProt P00760); experiment: Inhibition constant against bovine trypsin
T2 sequence (P00760 whole entry): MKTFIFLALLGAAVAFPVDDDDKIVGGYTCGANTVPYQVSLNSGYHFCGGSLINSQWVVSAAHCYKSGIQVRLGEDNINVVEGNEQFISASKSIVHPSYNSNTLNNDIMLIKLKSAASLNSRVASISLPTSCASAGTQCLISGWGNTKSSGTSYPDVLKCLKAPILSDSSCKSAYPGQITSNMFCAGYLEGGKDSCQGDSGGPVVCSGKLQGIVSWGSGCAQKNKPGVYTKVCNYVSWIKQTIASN

Plasminogen = Plasminogen (Homo sapiens, UniProt P00747); experiment: Inhibition constant against human plasminogen
Sequence of Plasminogen (P00747 97-580 limits assumed): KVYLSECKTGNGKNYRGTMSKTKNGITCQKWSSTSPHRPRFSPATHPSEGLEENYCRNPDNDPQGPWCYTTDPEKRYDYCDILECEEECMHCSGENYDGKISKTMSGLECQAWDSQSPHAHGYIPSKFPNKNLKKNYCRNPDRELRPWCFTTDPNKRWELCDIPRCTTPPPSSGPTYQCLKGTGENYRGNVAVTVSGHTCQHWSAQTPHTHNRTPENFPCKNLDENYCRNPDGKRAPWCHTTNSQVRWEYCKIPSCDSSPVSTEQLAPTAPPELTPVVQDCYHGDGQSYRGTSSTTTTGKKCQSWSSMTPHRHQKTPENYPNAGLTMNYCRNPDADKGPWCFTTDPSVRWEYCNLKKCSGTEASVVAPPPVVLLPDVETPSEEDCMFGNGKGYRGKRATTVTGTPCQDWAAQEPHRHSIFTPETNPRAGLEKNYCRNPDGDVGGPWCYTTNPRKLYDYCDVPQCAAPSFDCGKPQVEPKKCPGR
Sequence of Plasminogen (P00747 581-810 limits assumed): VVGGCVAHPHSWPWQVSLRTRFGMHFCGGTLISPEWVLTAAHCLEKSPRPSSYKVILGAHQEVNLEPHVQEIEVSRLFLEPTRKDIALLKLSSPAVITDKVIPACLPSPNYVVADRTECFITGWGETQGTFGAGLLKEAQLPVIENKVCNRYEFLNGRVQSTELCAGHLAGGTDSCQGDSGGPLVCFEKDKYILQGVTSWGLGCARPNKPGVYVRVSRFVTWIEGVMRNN
Procedure, shortened: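 Amidase assay with plasmin on N-benzoyl-DL-arginine p-nitroanilide (BAPNA), run at pH 7.6 and 37 °C. Ki was derived from a Dixon plot of reciprocal initial velocities against inhibitor concentrations at two substrate levels.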

HEp-2 [2] = experiment: Minimum concentration required for the complete blockage of virus induced cell […]; NB means no blockage of cell fusion at the highest concentration where there is cytotoxicity at 100 uM; format: functional, cell-based; conditions: Homo sapiens
HEp-2 [3] = experiment: Minimum concentration required for the complete blockage of virus induced cell […]; NB means no blockage of cell fusion at the highest concentration where there is cytotoxicity at 10 uM; format: functional, cell-based; conditions: Homo sapiens
HEp-2 [4] = experiment: Minimum concentration required for the complete blockage of virus induced cell […]; cytotoxic at 100 uM; format: functional, cell-based; conditions: Homo sapiens
[5] = target: T1, Urokinase-type plasminogen activator; experiment: Inhibition constant against Urokinase; nonlinear kinetics
Procedure, shortened: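 Amidase assay with urokinase on the substrate L-pyroglutamylglycyl-L-arginine p-nitroanilide (S-2444), run at pH 8.1 and 37 °C. Ki was read from a Dixon plot: the reciprocal of initial velocity was plotted against inhibitor concentration at two substrate concentrations.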

HEp-2 [6] = experiment: Minimum concentration required for the complete blockage of virus induced cell division.; format: functional, cell-based; conditions: Homo sapiens
Procedure, shortened: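 HEp-2 cells (MEM + 10% FBS, passages 370–376, mycoplasma-free) seeded to ~10^6 cells/well at 72 h; RS virus A2 strain adsorbed at 0.1 MOI for 2 h at 36 °C. Wells rinsed, then given inhibitor at 100, 10, 1.0, 0.5 or 0.1 in MEM with 2% FBS and 1% Me2SO. Fusion blockage and toxicity scored at 72 h.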

Compound	Ki [1]	Ki (Prothrombin)	Ki (Serine protease 1)	Ki (Plasminogen)	Concentration (HEp-2 [2])	Concentration (HEp-2 [3])	Concentration (HEp-2 [4])	Ki [5]	Concentration (HEp-2 [6])
N=C(N)c1ccc2c(C=O)c[nH]c2c1	10.6 µM	> 1000 µM	25.5 µM	43 µM					
N=C(N)c1ccc2[nH]ccc2c1	131 µM	7.68 µM	29.1 µM	112 µM					
CCC(=O)c1cc2ccc(C(=N)N)cc2[nH]1	40.3 µM	55 µM	15.3 µM	61.5 µM	Cytotoxic				
N=C(N)c1ccc(OCCCCOc2ccc(-c3nc4cc(C(=N)N)ccc4[nH]3)cc2)cc1						Cytotoxic			
N=C(N)c1ccc(OCCOc2ccc(-c3nc4cc(C(=N)N)ccc4[nH]3)cc2)cc1							10 µM		
N=C(N)c1ccc2c(ccn2Cc2ccccc2)c1	191 µM	20.1 µM	15.4 µM	844 µM	Cytotoxic				
N=C(N)c1ccc2[nH]c(Oc3ccc(-c4nc5cc(C(=N)N)ccc5[nH]4)cc3)nc2c1		3.94 µM	4.67 µM	~200 µM	Cytotoxic			nonlinear kinectics	
CCn1ccc2cc(C(=N)N)ccc21	280 µM	42.8 µM	137 µM	> 400 µM			10 µM		
N=C(N)c1ccc(OCCCOc2ccc(-c3nc4cc(C(=N)N)ccc4[nH]3)cc2)cc1							10 µM		
Cn1ccc2cc(C(=N)N)ccc21	196 µM	35.2 µM	85.3 µM	> 1000 µM					
N=C(N)c1ccc(Cn2ccc3cc(C(=N)N)ccc32)c(Cl)c1		47.8 µM	5.31 µM	> 700 µM			10 µM		
N=C(N)c1ccc2c(C(=O)C(F)(F)F)c[nH]c2c1	> 100 µM	1510 µM	> 1000 µM	> 1000 µM	Cytotoxic				
N=C(N)c1ccc(OCCCCOc2ccc(-c3nc4ccc(C(=N)N)cc4[nH]3)cc2)cc1	4.47 µM			8.18 µM					
N=C(N)c1ccc2c(C(=O)c3ccccc3)c[nH]c2c1	267 µM	176 µM	> 100 µM	> 200 µM	Cytotoxic				
N=C(N)c1ccc2c(ccn2Cc2ccc([N+](=O)[O-])cc2N)c1	40 µM	4.8 µM	5.31 µM	100 µM			10 µM		
N=C(N)c1ccc(Cn2ccc3cc(C(=N)N)ccc32)cc1		24.8 µM	3.18 µM	60 µM			10 µM		
N=C(N)c1ccc2nc(Cc3nc4ccc(C(=N)N)cc4[nH]3)[nH]c2c1				2.65 µM					0.5 µM
N=C(N)c1ccc(OCCOc2ccc(-c3nc4ccc(C(=N)N)cc4[nH]3)cc2)cc1	12 µM			3.9 µM					
N=C(N)c1ccc(Cn2ccc3ccccc32)cc1		13.1 µM		111 µM			1 µM		
N=C(N)c1ccc(Cn2ccc3cc([N+](=O)[O-])ccc32)cc1	> 200 µM	164 µM	3.44 µM	> 400 µM	Cytotoxic				
N=C(N)c1cccc(Cn2ccc3cc(C(=N)N)ccc32)c1		22.4 µM	8.29 µM	65.6 µM			10 µM		
N=C(N)c1ccc2c(ccn2CCCCn2ccc3cc(C(=N)N)ccc32)c1	9.96 µM	11.1 µM	3.2 µM	2.93 µM			10 µM		
N=C(N)c1ccc(OCCCCCOc2ccc(-c3nc4cc(C(=N)N)ccc4[nH]3)cc2)cc1	8 µM			3.83 µM		Cytotoxic			
N=C(N)c1ccc2c(ccn2Cc2cccc(N)c2)c1		15.4 µM	16.8 µM	164 µM	Cytotoxic				
N=C(N)c1ccc(OCCCOc2ccc(-c3nc4ccc(C(=N)N)cc4[nH]3)cc2)cc1	17.8 µM			8.19 µM					
CC(=O)c1c[nH]c2cc(C(=N)N)ccc12	> 100 µM	1890 µM	> 1000 µM	> 1000 µM	Cytotoxic				
N=C(N)c1ccc2c(ccn2Cc2cccc([N+](=O)[O-])c2)c1		6.39 µM	7.77 µM	> 100 µM			10 µM		
